Measured values published in ChEMBL document CHEMBL2062515, “Synthesis and evaluation of novel radioligands for positron emission tomography imaging of metabotropic glutamate receptor subtype 1 (mGluR1) in rodent brain” (J Med Chem, 2012).

Legend:
Blood [1] = test: Biodistribution in mouse blood at 4.8 MBq/140 uL, iv after 30 mins by gamma counting; type: ADME, organism-based; settings: in vivo, 0.5 h
How it was run: (§1)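 Mice received the radioligand in saline by tail vein (4.8 MBq/140 μL, 40 pmol). Four mice per time point were killed by cervical dislocation at 1, 5, 15, 30 and 60 min. Tissues were removed quickly and counted in an autogamma counter. Data are decay-corrected % injected dose per gram of wet tissue, mean ± SE, n = 4.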

Thalamus [2] = test: Drug uptake in wild type mouse thalamus at 17 MBq, iv up to 60 mins by PET analysis; type: ADME, organism-based; settings: in vivo, 1 h
Spleen [3] = test: Biodistribution in mouse spleen at 4.8 MBq/140 uL, iv after 15 mins by gamma counting; type: ADME, organism-based; settings: in vivo, 0.25 h
How it was run: (§2)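 [¹¹C]radioligand in saline (4.8 MBq/140 μL, 40 pmol) injected via tail vein; four mice per time point killed by cervical dislocation at 1, 5, 15, 30, 60 min. Tissues (small intestine including contents) removed, counted in autogamma counter, decay-corrected, expressed as % injected dose per gram wet tissue; mean SE, n = 4.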

Spleen [4] = test: Biodistribution in mouse spleen at 4.8 MBq/140 uL, iv after 5 mins by gamma counting; type: ADME, organism-based; settings: in vivo; how it was run: as §2
Blood [5] = test: Biodistribution in mouse blood at 4.8 MBq/140 uL, iv after 5 mins by gamma counting; type: ADME, organism-based; settings: in vivo; how it was run: as §1
Kidney [6] = test: Biodistribution in mouse kidney at 4.8 MBq/140 uL, iv after 60 mins by gamma counting; type: ADME, organism-based; settings: in vivo, 1 h; how it was run: as §1
Spleen [7] = test: Biodistribution in mouse spleen at 4.8 MBq/140 uL, iv after 30 mins by gamma counting; type: ADME, organism-based; settings: in vivo, 0.5 h; how it was run: as §2
Mus musculus [8] = test: Biodistribution in mouse testis at 4.8 MBq/140 uL, iv after 60 mins by gamma counting; type: ADME, organism-based; settings: in vivo, 1 h; how it was run: as §2
Spleen [9] = test: Biodistribution in mouse spleen at 4.8 MBq/140 uL, iv after 1 min by gamma counting; type: ADME, organism-based; settings: in vivo; how it was run: as §2
[10] = Ratio of drug uptake in thalamus to pons of Sprague-Dawley rat at 16 MBq administered as bolus infusion; settings: in vivo, iv
Mus musculus [11] = test: Biodistribution in mouse testis at 4.8 MBq/140 uL, iv after 1 min by gamma counting; type: ADME, organism-based; settings: in vivo; how it was run: as §2
[12] = Metabolic stability in Sprague-Dawley rat brain assessed as compound remaining after 90 mins; type: ADME, tissue-based; settings: read-out: Stability
Mus musculus [13] = test: Biodistribution in mouse small intestine at 4.8 MBq/140 uL, iv after 15 mins by gamma counting; type: ADME, organism-based; settings: in vivo, 0.25 h; how it was run: as §2
Mus musculus [14] = test: Biodistribution in mouse small intestine at 4.8 MBq/140 uL, iv after 30 mins by gamma counting; type: ADME, organism-based; settings: in vivo, 0.5 h; how it was run: as §2
Muscle tissue [15] = test: Biodistribution in mouse muscle at 4.8 MBq/140 uL, iv after 30 mins by gamma counting; type: ADME, organism-based; settings: in vivo, 0.5 h; how it was run: as §1
Brain [16] = test: Biodistribution in mouse brain at 4.8 MBq/140 uL, iv after 15 mins by gamma counting; type: ADME, organism-based; settings: in vivo, 0.25 h; how it was run: as §1
Spleen [17] = test: Biodistribution in mouse spleen at 4.8 MBq/140 uL, iv after 60 mins by gamma counting; type: ADME, organism-based; settings: in vivo, 1 h; how it was run: as §2
Cerebellum [18] = test: Drug uptake in wild type mouse cerebellum at 17 MBq, iv up to 60 mins by PET analysis; type: ADME, organism-based; settings: in vivo, 1 h
Brain [19] = test: Biodistribution in mouse brain at 4.8 MBq/140 uL, iv after 30 mins by gamma counting; type: ADME, organism-based; settings: in vivo, 0.5 h; how it was run: as §1
Cerebellum [20] = test: Drug uptake in Sprague-Dawley rat cerebellum at 16 MBq administered as bolus infusion after 90 mins by PET analysis; type: ADME, organism-based; settings: in vivo, iv, 1.5 h
[21] = Ratio of drug uptake in striatum to pons of Sprague-Dawley rat at 16 MBq administered as bolus infusion; settings: in vivo, iv
Kidney [22] = test: Biodistribution in mouse kidney at 4.8 MBq/140 uL, iv after 5 mins by gamma counting; type: ADME, organism-based; settings: in vivo; how it was run: as §1
Heart [23] = test: Biodistribution in mouse heart at 4.8 MBq/140 uL, iv after 60 mins by gamma counting; type: ADME, organism-based; settings: in vivo, 1 h; how it was run: as §1
Liver [24] = test: Biodistribution in mouse liver at 4.8 MBq/140 uL, iv after 30 mins by gamma counting; type: ADME, organism-based; settings: in vivo, 0.5 h; how it was run: as §1
Liver [25] = test: Biodistribution in mouse liver at 4.8 MBq/140 uL, iv after 5 mins by gamma counting; type: ADME, organism-based; settings: in vivo; how it was run: as §1
Brain [26] = test: Biodistribution in mouse brain at 4.8 MBq/140 uL, iv after 1 min by gamma counting; type: ADME, organism-based; settings: in vivo; how it was run: as §1
Heart [27] = test: Biodistribution in mouse heart at 4.8 MBq/140 uL, iv after 5 mins by gamma counting; type: ADME, organism-based; settings: in vivo; how it was run: as §1
Thalamus [28] = test: Drug uptake in Sprague-Dawley rat thalamus at 17 MBq administered as bolus infusion by PET analysis in presence of N-[4-[6-(isopropylamino)pyrimidin-4-yl]-1,3-thiazol-2-yl]-4-methoxy-N-methylbenzamide; type: ADME, organism-based; settings: in vivo, iv
Cerebellum [29] = test: Drug uptake in Sprague-Dawley rat cerebellum at 16 MBq administered as bolus infusion after 45 mins post injection by PET analysis; type: ADME, organism-based; settings: in vivo, iv, 0.75 h
Liver [30] = test: Biodistribution in mouse liver at 4.8 MBq/140 uL, iv after 15 mins by gamma counting; type: ADME, organism-based; settings: in vivo, 0.25 h; how it was run: as §1
Mus musculus [31] = test: Biodistribution in mouse small intestine at 4.8 MBq/140 uL, iv after 60 mins by gamma counting; type: ADME, organism-based; settings: in vivo, 1 h; how it was run: as §2
Lung [32] = test: Biodistribution in mouse lung at 4.8 MBq/140 uL, iv after 60 mins by gamma counting; type: ADME, organism-based; settings: in vivo, 1 h; how it was run: as §1
Muscle tissue [33] = test: Biodistribution in mouse muscle at 4.8 MBq/140 uL, iv after 1 min by gamma counting; type: ADME, organism-based; settings: in vivo; how it was run: as §1
Mus musculus [34] = test: Biodistribution in mouse testis at 4.8 MBq/140 uL, iv after 5 mins by gamma counting; type: ADME, organism-based; settings: in vivo; how it was run: as §2
Brain [35] = test: Biodistribution in mouse brain at 4.8 MBq/140 uL, iv after 60 mins by gamma counting; type: ADME, organism-based; settings: in vivo, 1 h; how it was run: as §1
Lung [36] = test: Biodistribution in mouse lung at 4.8 MBq/140 uL, iv after 30 mins by gamma counting; type: ADME, organism-based; settings: in vivo, 0.5 h; how it was run: as §1
Striatum [37] = test: Drug uptake in Sprague-Dawley rat striatum at 17 MBq administered as bolus infusion by PET analysis in presence of N-[4-[6-(isopropylamino)pyrimidin-4-yl]-1,3-thiazol-2-yl]-4-methoxy-N-methylbenzamide; type: ADME, organism-based; settings: in vivo, iv
Striatum [38] = test: Drug uptake in Sprague-Dawley rat striatum at 17 MBq administered as bolus infusion by PET analysis in presence of JNJ16259685; type: ADME, organism-based; settings: in vivo, iv
Lung [39] = test: Biodistribution in mouse lung at 4.8 MBq/140 uL, iv after 5 mins by gamma counting; type: ADME, organism-based; settings: in vivo; how it was run: as §1
Mus musculus [40] = test: Biodistribution in mouse small intestine at 4.8 MBq/140 uL, iv after 5 mins by gamma counting; type: ADME, organism-based; settings: in vivo; how it was run: as §2
Muscle tissue [41] = test: Biodistribution in mouse muscle at 4.8 MBq/140 uL, iv after 60 mins by gamma counting; type: ADME, organism-based; settings: in vivo, 1 h; how it was run: as §2
Cerebellum [42] = test: Drug uptake in Sprague-Dawley rat cerebellum at 17 MBq administered as bolus infusion by PET analysis in presence of JNJ16259685; type: ADME, organism-based; settings: in vivo, iv
Liver [43] = test: Biodistribution in mouse liver at 4.8 MBq/140 uL, iv after 60 mins by gamma counting; type: ADME, organism-based; settings: in vivo, 1 h; how it was run: as §1
Heart [44] = test: Biodistribution in mouse heart at 4.8 MBq/140 uL, iv after 15 mins by gamma counting; type: ADME, organism-based; settings: in vivo, 0.25 h; how it was run: as §1
Mus musculus [45] = test: Biodistribution in mouse testis at 4.8 MBq/140 uL, iv after 30 mins by gamma counting; type: ADME, organism-based; settings: in vivo, 0.5 h; how it was run: as §2

Drug uptake (Blood [1]): 0.67 % ID/g | Drug uptake (Thalamus [2]): Active | Drug uptake (Spleen [3]): 1.98 % ID/g | Drug uptake (Spleen [4]): 1.96 % ID/g | Drug uptake (Blood [5]): 1.95 % ID/g | Drug uptake (Kidney [6]): 2.92 % ID/g | Drug uptake (Spleen [7]): 2.14 % ID/g | Drug uptake (Mus musculus [8]): 0.33 % ID/g | Drug uptake (Spleen [9]): 1.97 % ID/g | Ratio [10]: 5.05 | Drug uptake (Mus musculus [11]): 0.72 % ID/g | remaining at 1.5 h [12]: > 80% | Drug uptake (Mus musculus [13]): 4.98 % ID/g | Drug uptake (Mus musculus [14]): 4.07 % ID/g | Drug uptake (Muscle tissue [15]): 0.64 % ID/g | Drug uptake (Brain [16]): 3.14 % ID/g | Drug uptake (Spleen [17]): 2.36 % ID/g | Drug uptake (Cerebellum [18]): Active | Drug uptake (Brain [19]): 2.38 % ID/g | Drug uptake (Cerebellum [20]): 90% | Ratio [21]: 4.32 | Drug uptake (Kidney [22]): 5.64 % ID/g | Drug uptake (Heart [23]): 0.81 % ID/g | Drug uptake (Liver [24]): 4.68 % ID/g | Drug uptake (Liver [25]): 8.34 % ID/g | Drug uptake (Brain [26]): 3.1 % ID/g | Drug uptake (Heart [27]): 2.09 % ID/g | Drug uptake (Thalamus [28]): Not Active | Drug uptake (Cerebellum [29]): Active | Drug uptake (Liver [30]): 5.57 % ID/g | Drug uptake (Mus musculus [31]): 3.97 % ID/g | Drug uptake (Lung [32]): 1.57 % ID/g | Drug uptake (Muscle tissue [33]): 2.04 % ID/g | Drug uptake (Mus musculus [34]): 0.83 % ID/g | Drug uptake (Brain [35]): 1.85 % ID/g | Drug uptake (Lung [36]): 1.92 % ID/g | Drug uptake (Striatum [37]): Not Active | Drug uptake (Striatum [38]): Not Active | Drug uptake (Lung [39]): 2.9 % ID/g | Drug uptake (Mus musculus [40]): 4.55 % ID/g | Drug uptake (Muscle tissue [41]): 0.52 % ID/g | Drug uptake (Cerebellum [42]): Not Active | Drug uptake (Liver [43]): 3.97 % ID/g | Drug uptake (Heart [44]): 1.19 % ID/g | Drug uptake (Mus musculus [45]): 0.38 % ID/g
Structure (SMILES): CC(C)Nc1cc(-c2csc(N(C)C(=O)c3ccc(O[11CH3])cc3)n2)ncn1
